Results pooled from the literature.
Each line is one published result; the experiments were not run side by side.

SMILES | host | medium | route | dose | notes | Cmax
C[C@H]1[C@@H](O)O[C@@H]2O[C@@]3(C)CC[C@H]4[C@H](C)CC[C@@H]1[C@@]24OO3 | Sprague-Dawley rat | plasma | oral | 10 mg/kg |  | 227 ng/mL
CC(=Nc1ccc(N=Cc2cnccn2)cc1)N(C)C | male Sprague-Dawley rat | plasma | oral | 200 mg/kg |  | 397 ng/mL
O=C1c2ccncc2C(=O)c2c1[nH]c1ccccc21 | rat | plasma | intravenous | 1 mg/kg | single dose | 3.25 µM
Nc1ccc(/C=C/C(=O)NCc2cc3cc(-c4ccc(C(=O)N5CCC(F)(F)CC5)cc4)cc(-c4ccc(F)cc4)c3o2)cn1 | rat | plasma | oral | 3 mg/kg |  | 5990 ng/mL
CC1(CN)CCN(c2cnc3c(Sc4ccncc4Cl)n[nH]c3n2)CC1 | male Sprague-Dawley rat | plasma | oral | 10 mg/kg |  | 142 ng/mL
O=c1cc(-c2ccc(O)c(O)c2)oc2cc(O)cc(O)c12 | male Sprague-Dawley rat | plasma | oral | 30 mg/kg |  | 40.1 ng/mL
Cc1c(C(=O)O)ccc2c3n(nc12)[C@@H]1[C@H](C3)N(CC2CC2)[C@@]2(C(=O)Nc3cc(Cl)ccc32)[C@H]1c1cccc(Cl)c1F | male rat | plasma | oral | 2 mg/kg |  | 5.7 µM
N#C[C@@]12C[C@@H]1[C@@H](n1cnc3c(N[C@@H](C4CCC4)C4CC4)nc(I)nc31)[C@H](O)[C@@H]2O | male Wistar rat | plasma | oral | 1 mg/kg |  | 6.73 ng/mL
O=C(C=Cc1ccccc1)Nc1cc(-c2ccnc(N3CCC(O)CC3)c2)ccn1 | female Sprague-Dawley rat | plasma | intravenous | 5 mg/kg |  | 324 ng/mL
O=C1CC[C@H](N2Cc3cc(N4CCN(CC5CCN(c6ccc([C@@H]7c8ccc(O)cc8CC[C@@H]7c7ccccc7)cc6)CC5)CC4)ccc3C2=O)C(=O)N1 | male Sprague-Dawley rat | plasma | oral | 20 mg/kg | fed | 1040 ng/mL
COc1ccc2cc3n(c(=O)c2c1OC)CCc1cc2c(cc1-3)OCO2 | male Sprague-Dawley rat | blood | oral | 50 mg/kg |  | 233 ng/mL
